# The source made the active and inactive calls. The rule behind the calls is not given here.
# Experiments:
# [1] = target: T1, Polyunsaturated fatty acid lipoxygenase ALOX15 (Homo sapiens) (UniProt P16050); assay: Activation of 15-LOX in human whole blood assessed as reduction in 5-HETE production at 100 uM pre-incubated for 20 mins before stimulation with LPS and A23187 for 120 mins in presence of 2 uM […] inhibitor Zileuton by LC-MS/MS method; format: tissue-based
# T1 sequence (whole entry): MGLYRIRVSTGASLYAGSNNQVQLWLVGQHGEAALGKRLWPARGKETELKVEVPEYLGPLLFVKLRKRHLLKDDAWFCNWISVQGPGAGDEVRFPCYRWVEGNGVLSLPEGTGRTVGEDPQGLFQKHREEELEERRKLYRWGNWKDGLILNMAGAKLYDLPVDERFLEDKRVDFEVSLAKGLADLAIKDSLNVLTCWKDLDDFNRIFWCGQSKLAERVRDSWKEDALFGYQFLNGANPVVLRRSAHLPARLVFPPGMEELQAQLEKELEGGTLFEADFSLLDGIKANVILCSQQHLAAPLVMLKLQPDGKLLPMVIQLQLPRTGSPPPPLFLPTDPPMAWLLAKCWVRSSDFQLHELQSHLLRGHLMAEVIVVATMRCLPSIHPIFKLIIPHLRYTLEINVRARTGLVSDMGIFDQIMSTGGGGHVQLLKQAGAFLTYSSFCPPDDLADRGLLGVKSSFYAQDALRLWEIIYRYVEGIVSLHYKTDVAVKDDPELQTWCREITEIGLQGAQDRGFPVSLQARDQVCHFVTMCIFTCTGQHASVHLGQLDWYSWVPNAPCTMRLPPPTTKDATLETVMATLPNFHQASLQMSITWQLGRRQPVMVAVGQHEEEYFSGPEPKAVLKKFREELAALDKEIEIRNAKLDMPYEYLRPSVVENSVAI
# Procedure, shortened: (§1)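 Human blood preincubated 20 min at 37 °C with DMSO vehicle or compound in DMSO. LPS added at 100 μg/mL for 24 h at 37 °C, then A23187 at 20 μg/mL final. Samples frozen in liquid nitrogen at time points, lysed by freeze–thaw, with PGB2 internal standard. Analysed by C18 LC-MRM MS, negative ion. Change = control-normalized concentration minus 1, ×100%; 120 min value from AUC.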
# [2] = target: Prostaglandin G/H synthase 1 (Homo sapiens) (UniProt P23219); assay: Activation of COX1 (unknown origin) assessed as PGG2 to PGH2 conversion by measuring N,N,N',N'-tetramethyl-p-phenylenediamine oxidation at 100 uM by spectrophotometry
# Prostaglandin G/H synthase 1 (Homo sapiens), sequence (P23219 whole entry): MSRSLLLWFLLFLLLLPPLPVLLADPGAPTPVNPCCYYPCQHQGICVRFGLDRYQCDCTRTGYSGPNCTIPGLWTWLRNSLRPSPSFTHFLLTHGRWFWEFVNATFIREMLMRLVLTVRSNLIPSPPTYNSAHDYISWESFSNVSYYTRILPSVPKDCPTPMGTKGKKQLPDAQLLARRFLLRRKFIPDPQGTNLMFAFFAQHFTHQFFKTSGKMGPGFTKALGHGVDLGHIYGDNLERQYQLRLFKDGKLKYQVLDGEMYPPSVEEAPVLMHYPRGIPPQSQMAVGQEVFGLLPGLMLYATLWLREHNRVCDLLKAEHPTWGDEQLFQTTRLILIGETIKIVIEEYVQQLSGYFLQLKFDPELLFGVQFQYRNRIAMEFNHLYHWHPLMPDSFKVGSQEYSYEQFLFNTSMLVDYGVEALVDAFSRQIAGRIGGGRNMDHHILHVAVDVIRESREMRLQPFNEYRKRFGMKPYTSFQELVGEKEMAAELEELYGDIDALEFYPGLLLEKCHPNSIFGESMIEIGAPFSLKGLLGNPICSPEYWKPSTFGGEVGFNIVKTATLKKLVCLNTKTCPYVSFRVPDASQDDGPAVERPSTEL
# [3] = target: T2, Prostaglandin G/H synthase 2 (Homo sapiens) (UniProt P35354); assay: Inhibition of COX2 (unknown origin) assessed as reduction in PGG2 to PGH2 conversion by measuring N,N,N',N'-tetramethyl-p-phenylenediamine oxidation at 100 uM by spectrophotometry
# T2 sequence (whole entry): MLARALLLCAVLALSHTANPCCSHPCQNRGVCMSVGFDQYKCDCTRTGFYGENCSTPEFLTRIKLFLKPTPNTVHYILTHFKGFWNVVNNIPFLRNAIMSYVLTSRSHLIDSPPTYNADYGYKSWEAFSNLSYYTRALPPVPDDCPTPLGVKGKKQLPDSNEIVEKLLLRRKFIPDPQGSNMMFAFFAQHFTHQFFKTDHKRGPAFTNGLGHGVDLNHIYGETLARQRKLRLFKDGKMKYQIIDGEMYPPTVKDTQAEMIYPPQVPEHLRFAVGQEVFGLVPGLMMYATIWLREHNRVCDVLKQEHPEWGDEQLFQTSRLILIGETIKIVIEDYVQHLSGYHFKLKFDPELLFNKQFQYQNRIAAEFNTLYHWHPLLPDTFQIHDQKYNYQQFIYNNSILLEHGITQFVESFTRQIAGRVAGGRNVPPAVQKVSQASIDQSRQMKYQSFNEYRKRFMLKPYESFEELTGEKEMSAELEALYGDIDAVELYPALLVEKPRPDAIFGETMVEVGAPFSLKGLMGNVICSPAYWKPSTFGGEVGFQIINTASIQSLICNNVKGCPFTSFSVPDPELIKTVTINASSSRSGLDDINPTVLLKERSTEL
# [4] = target: T1, Polyunsaturated fatty acid lipoxygenase ALOX15 (Homo sapiens); assay: Activation of 15-LOX in human whole blood assessed as increase in 13-HODE production at 100 uM pre-incubated for 20 mins before stimulation with LPS and A23187 for 120 mins by LC-MS/MS method; format: tissue-based; procedure, shortened: as §1
# [5] = target: T1, Polyunsaturated fatty acid lipoxygenase ALOX15 (Homo sapiens); assay: Activation of 15-LOX in human whole blood assessed as 5-HETE production at 100 uM pre-incubated for 20 mins before stimulation with LPS and A23187 for 120 mins in presence of 2 uM 5-LOX inhibitor Zileuton by LC-MS/MS method; format: tissue-based; procedure, shortened: as §1
# [6] = target: T1, Polyunsaturated fatty acid lipoxygenase ALOX15 (Homo sapiens); assay: Activation of 15-LOX in human whole blood assessed as increase in 15-HETE production at 100 uM pre-incubated for 20 mins before stimulation with LPS and A23187 for 120 mins by LC-MS/MS method; format: tissue-based; procedure, shortened: as §1
# [7] = target: T1, Polyunsaturated fatty acid lipoxygenase ALOX15 (Homo sapiens); assay: Activation of 15-LOX in human whole blood assessed as increase in 15-HETE production at 100 uM pre-incubated for 20 mins before stimulation with LPS and A23187 for 120 mins in presence of 2 uM […] inhibitor Zileuton by LC-MS/MS method; format: tissue-based; procedure, shortened: as §1
# [8] = target: T3, Leukotriene A-4 hydrolase (Homo sapiens) (UniProt P09960); assay: Inhibition of LTA4H hydrolase activity (unknown origin) assessed as reduction in LTB4 formation at 100 uM by enzyme linked immunosorbent assay
# T3 sequence (whole entry): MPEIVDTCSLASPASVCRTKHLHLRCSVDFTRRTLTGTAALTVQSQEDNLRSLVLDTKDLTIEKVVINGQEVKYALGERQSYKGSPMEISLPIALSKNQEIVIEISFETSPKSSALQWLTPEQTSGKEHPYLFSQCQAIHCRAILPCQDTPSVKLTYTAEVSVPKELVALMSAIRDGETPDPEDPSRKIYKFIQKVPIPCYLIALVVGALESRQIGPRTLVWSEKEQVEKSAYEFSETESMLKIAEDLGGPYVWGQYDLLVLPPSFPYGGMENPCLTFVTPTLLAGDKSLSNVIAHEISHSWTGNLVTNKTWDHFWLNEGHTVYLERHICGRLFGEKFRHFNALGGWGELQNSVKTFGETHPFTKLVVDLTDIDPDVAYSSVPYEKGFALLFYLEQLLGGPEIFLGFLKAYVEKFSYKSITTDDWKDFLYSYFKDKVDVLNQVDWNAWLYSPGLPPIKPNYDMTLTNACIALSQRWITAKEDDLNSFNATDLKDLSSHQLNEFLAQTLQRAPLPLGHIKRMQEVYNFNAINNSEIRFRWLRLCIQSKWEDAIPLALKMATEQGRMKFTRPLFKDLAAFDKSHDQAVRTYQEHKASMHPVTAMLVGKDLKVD
# Procedure, shortened: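 LTA4H hydrolase activity read as LTB4 formation by ELISA. Compound handled as in the 15-LOX assay.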
smiles,measurement,setting,value
CN1CCN(CC(=O)N2N=C3/C(=C/c4ccccc4)CCCC3C2c2ccccc2)CC1 (stereo not drawn),Activity,[1],Active
same,Activity,[2],< 5%
same,inhibition,[3],< 5%
same,Activity,[4],95%
same,Activity,[5],59%
same,Activity,[6],33%
same,Activity,[7],Active
same,inhibition,[8],< 5%

# — ChEMBL document CHEMBL3817796, “Discovery of Novel 15-Lipoxygenase Activators To Shift the Human Arachidonic Acid Metabolic Network toward Inflammation Resolution” (J Med Chem, 2016)
